Compound activity as filed in PubChem.
CHRM5 PAM: potentiates acetylcholine response at human M5 receptor; AID 624038; P08912; CHO-K1 hM5, Fluo-8 calcium, ACh EC20 PAM; 0% = ACh EC20, 100% = ACh EC100; activation, % at 3 µM; 360,000 tested, 0.3% active;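 active = activation above the run cutoff, the mean activation of all test compounds plus 3 SD, cut at about 18% in these data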
Target sequence (P08912 whole entry, looked up): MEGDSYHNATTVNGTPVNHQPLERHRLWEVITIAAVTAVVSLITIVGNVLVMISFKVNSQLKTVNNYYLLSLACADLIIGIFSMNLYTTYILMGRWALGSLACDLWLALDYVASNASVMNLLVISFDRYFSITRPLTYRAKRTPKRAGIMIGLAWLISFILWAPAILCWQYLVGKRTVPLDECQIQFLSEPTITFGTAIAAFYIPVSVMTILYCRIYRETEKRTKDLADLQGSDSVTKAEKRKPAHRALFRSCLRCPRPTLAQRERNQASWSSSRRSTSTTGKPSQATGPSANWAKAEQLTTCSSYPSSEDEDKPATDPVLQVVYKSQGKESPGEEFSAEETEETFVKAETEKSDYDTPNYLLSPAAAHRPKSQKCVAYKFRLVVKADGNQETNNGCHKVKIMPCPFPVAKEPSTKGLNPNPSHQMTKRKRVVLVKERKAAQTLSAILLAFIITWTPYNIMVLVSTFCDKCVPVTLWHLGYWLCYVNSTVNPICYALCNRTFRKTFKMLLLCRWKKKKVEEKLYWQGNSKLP
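Probe or stimulus: acetylcholine, EC20 level; Assay system: human M5 receptor in CHO-K1 cells; Schedule: compound preincubation 140 s before EC20 acetylcholine addition; Technique: intracellular calcium via Fluo-8 fluorescence; Dosing: single-point, 3 µM nominal; Read-out basis: percent activation from peak-over-basal fluorescence ratio, scaled EC20-to-EC100 acetylcholine; Repeats: one well per compound, no replicates.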
M4 antag: CHRM4 antagonism in calcium assay; P08173; CHO-hM4 cells, ACh EC80, Fluo-8 calcium fluorescence; inhibition, % at 3 µM; 360,000 tested, 0.73% active;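 active = inhibition above its plate's cutoff, the mean inhibition of sample wells plus 3 SD, cut at about 27% in these data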;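 also: 0% = acetylcholine EC80 with DMSO and 100% = DMSO without agonist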
CHRM4 agonist: CHRM4 agonism in calcium assay; P08173; CHO-K1 hM4/Gqi5, Fluo-8 calcium fluorescence; vehicle 0%, full acetylcholine response 100%; activation, % at 3 µM; 360,000 tested, 0.14% active;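 active = activation above the run mean over all test wells plus 3 SD, cut at about 32% in these data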;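 also: peak over basal fluorescence ratio per well then scaled between controls; 0% = DMSO wells and 100% = acetylcholine at EC100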
CHRM5 agonist: CHRM5 agonism in calcium assay; CHO-K1 hM5 cells, Fluo-8 calcium fluorescence; 0% DMSO wells, 100% maximal acetylcholine response; 360,000 tested, 0.19% active; activation, % at 3 µM; P08912;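 active = activation above the run's mean over test compounds plus 3 SD, cut at about 23% in these data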;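 also: signal is peak over basal fluorescence ratio across the kinetic read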
CHRM5 antagonist: antagonists of human muscarinic M5 receptor (CHRM5); P08912; CHO-hM5 cells, Fluo-8 calcium fluorescence, ACh EC80; inhibition, % at 3 µM; 360,000 tested, 0.59% active; AID 624040;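 active = inhibition above a per-plate cutoff, the mean of that plate's test compounds plus 3 SD, cut at about 27% in these data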;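 also: 0% = acetylcholine EC80 with DMSO and 100% = DMSO without agonist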
CHRM4 PAM: CHRM4 positive allosteric modulation. P08173. CHO-K1 hM4/Gqi5, Fluo-8 calcium fluorescence, ACh EC20; 0% = ACh EC20, 100% = maximal ACh. activation, % at 3 µM. 360,000 tested, 0.4% active. AID 624126;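 active = activation above its plate's cutoff, the mean activation of sample wells plus 3 SD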
* marks the source's active call; other numbers are inactive results. Most compounds without a hit are left out; they make up all but 1.9% or so of the library.

SMILES	CHRM5 PAM	M4 antag	CHRM4 agonist	CHRM5 agonist	CHRM5 antagonist	CHRM4 PAM
O=C(O)CC1(CC(=O)Nc2ccc(F)cc2F)CCCCC1	19*	2	0	3	-1	-4
CC(C)(C)N(Cc1cc2ccccc2[nH]c1=O)C(=O)C1CCCCC1	0	2	0	11	79*	2
CCOC(=O)N1CCC(N2CCN(c3cc(C)ccc3C)CC2)CC1	-16	15	8	-7	55*	-20
Cn1c(=O)[nH]c(=O)c2c1nc(N1CCCCC1)n2CCSc1nc2ccccc2o1	-11	81*	0	-1	10	-13
COc1cc([N+](=O)[O-])ccc1NC(=O)NCC1CCN(Cc2ccc(Cl)cc2)CC1	-23	32*	29	-5	17	-20
C=CCN1C(=O)c2ccccc2Sc2ccc(C(=O)NCCC)cc21	-1	-3	1	-3	4	2
COc1ccc2c(c1)[nH]c1c(N3CCSCC3)ncnc12	-10	14	24	6	6	-13
CCCC1=NN2C(=N)/C(=C\c3cc(C)n(Cc4ccccc4)c3C)C(=O)N=C2S1	-30	1	42*	36*	12	-16
CC(=NNC(=O)c1ccncc1)c1ccccc1O	17	-3	2	5	-5	3
C[C@@H]1NC(=O)N(c2ccc(F)cc2)C1=O	-1	-4	0	-2	6	7
Cc1cccc(C(=O)Nc2ccc(C(=O)/C=C/c3ccncc3)cc2)c1	7	33*	17	4	2	-13
O=C(CCN1C(=O)S/C(=C\c2ccc(F)cc2)C1=O)Nc1ccc(C(=O)O)c(O)c1	10	-2	1	0	-4	17*
Cc1cccc(C(=O)NNC(=S)NC(=O)c2cccs2)c1	-36	-5	129*	66*	7	-18
O=C(O)CC(SCC(=O)Nc1ccccc1)C(=O)O (centres undefined)	6	-12	0	1	-2	22*
CCn1c(SCC(=O)c2cc(OC)ccc2OC)nnc1-c1ccncc1	4	10	-1	2	1	2
Cc1ccccc1C(=O)NC1CC2CCCC(C1)N2CC(C)C (centres undefined)	-9	27*	-1	-1	8	-11
CCS(=O)(=O)N1CCC(C(=O)Oc2ccc(C(=O)OC)cc2)CC1	4	-17	1	-2	7	-6
Cc1sc2ncn(CC(=O)N3CCCC(C)C3)c(=O)c2c1S(=O)(=O)N1CCCCC1 (centres undefined)	4	0	1	0	1	-1
COc1ccc(C(=O)N(C)c2ccccc2C(=O)NCCc2ccccc2)cc1	2	3	1	-4	-2	-3
O=C(NNC(=O)C1CC1)c1ccccc1[N+](=O)[O-]	-1	-1	0	-4	6	0
O=C(Cn1cc(COc2c(F)c(F)c(Br)c(F)c2F)nn1)c1ccc(O)cc1	-5	-6	3	0	0	2
CC(=NNC(=O)c1ccncc1)c1ccc(O)cc1O	22*	-17	1	0	1	10
CCN(CCCNC(=O)CC(C(=O)N1CCc2ccccc21)n1ccnc1)c1cccc(C)c1 (centres undefined)	0	0	-2	-1	-1	3
Cn1nc(OC(=O)Nc2cccc(Cl)c2)cc1C(F)(F)F	-17	5	15	6	27*	1
O=C(Nc1ccccc1)C1CCCN(C(=O)c2ccc(Cl)cc2)C1 (centres undefined)	0	-11	4	6	-11	3
SMILES	CHRM5 PAM	M4 antag	CHRM4 agonist	CHRM5 agonist	CHRM5 antagonist	CHRM4 PAM
COc1ccc(NC2CCCN(C(=O)CSc3ccncc3)C2)cc1 (centres undefined)	-4	11	0	-4	5	-6
COc1ccc(OC)c(CN2CCN(c3ccc(S(=O)(=O)N4CCCC4)cn3)CC2)c1	1	-14	2	-10	8	8
O=C(O)C1CCN(C(=O)c2ccccc2C(=O)N2CCC(C(=O)O)CC2)CC1	-1	3	0	0	0	7
Cc1c(N2C(=O)SC(CC(=O)O)C2=O)c(=O)n(-c2ccccc2)n1C (centres undefined)	20*	-2	1	-3	-2	6
COc1cc(OC)cc(C2=Cc3ccccc3C(CC(C)=O)N2c2ccc(C#CCCO)cc2)c1 (centres undefined)	-3	1	1	2	-8	-4
COc1cc(F)ccc1S(=O)(=O)N1CCN(C23CC4CC(CC(C4)C2)C3)CC1	-5	14	2	-7	3	-20
COc1cc(C(C)=O)ccc1OCC(=O)Nc1ccc(Cl)c(S(=O)(=O)N2CCOCC2)c1	-19	-11	23	7	19	-3
COc1ccc(CCn2c(C(C)C)nc3oc4ccccc4c(=O)c3c2=O)cc1	4	-5	7	-1	2	3
Cc1cccc(OCC(=O)Oc2ccc(Cl)cc2)c1	4	-3	3	0	2	9
CCC1CCCCN1CCCNC(=O)C1CCCN(c2nn3c(=O)cc(C)nc3s2)C1 (centres undefined)	-2	1	1	-9	-11	-5
Cc1ccc(C(=O)NNC(=S)NC(=O)c2ccc(Cl)cc2Cl)cc1	-17	36*	160*	77*	8	-41
O=C(O)CCCC(=O)N1CCCC1	21*	-8	1	1	-16	13
COc1ccc(-c2ccc3c(c2)S(=O)(=O)c2cccc(C(=O)N4CCN(C5CCCCC5)CC4)c2C3=O)cc1OC	-32	9	23	6	34*	-8
O=C(NCCCCCCNC(=O)c1ccccc1O)c1ccccc1O	-19	9	22	6	28*	-16
CCC(C)(C)n1nnnc1C(c1ccc(C)cc1)N1CCN(C(=O)c2ccco2)CC1 (centres undefined)	35*	-26	3	-8	-10	9
COc1cc(-c2cc(C(=O)Nc3ccc(S(=O)(=O)NCc4ccco4)cc3)c3ccccc3n2)cc(OC)c1OC	-15	46*	18	2	21	-25
CCOc1ccc(NCc2cccn2-c2nnc(N3CCC(C(=O)NCCCN4CC(C)CC(C)C4)CC3)s2)cc1 (centres undefined)	-11	34*	4	-8	-11	-13
C=CC[C@H](CC(=O)N(CCO)Cc1ccccc1)C(=O)NC[C@H](OC(=O)[C@@H](CC=C)Cc1ccc(F)cc1)c1ccccc1	-30	30*	21	0	20	-14
O=C1NC(=Nc2ccccc2)SC1Cc1ccccc1 (centres undefined)	-11	-2	18	-3	27*	-4
CCc1c(C2(O)CCCCC2)[nH]c2cc(C(F)(F)F)ccc12	-23	42*	1	-6	10	-16
